Experimental data taken from ChEMBL document CHEMBL1687796, “Synthesis and spectrum of the neoglycoside ACHN-490” (2010).
Converted amounts (≈) assume the structure as drawn.

Tests used:
Assay type in all cases: functional
Citrobacter = test: Antibacterial activity against Citrobacter spp. by broth microdilution method
Procedure, shortened: (§1)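 MICs were determined by CLSI broth microdilution against clinical isolate panels that included aminoglycoside-resistant isolates. […] MIC90 was derived per group and not calculated when n was <10. Imipenem, ceftobiprole, ciprofloxacin and tigecycline MICs were also determined for the resistant isolates.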

Escherichia coli = test: Antibacterial activity against Escherichia coli by broth microdilution method; procedure, shortened: as §1
Enterobacter sp. = test: Antibacterial activity against Enterobacter spp. by broth microdilution method; procedure, shortened: as §1
Klebsiella sp. = test: Antibacterial activity against Klebsiella spp. by broth microdilution method; procedure, shortened: as §1
Proteus mirabilis = test: Antibacterial activity against Proteus mirabilis by broth microdilution method; procedure, shortened: as §1
[1] = Antibacterial activity against indole positive Proteae by broth microdilution method; procedure, shortened: as §1
Serratia sp. = test: Antibacterial activity against Serratia spp. by broth microdilution method; conditions: Serratia sp. (in: enterobacteria); procedure, shortened: as §1
Acinetobacter sp. = test: Antibacterial activity against Acinetobacter spp. by broth microdilution method; procedure, shortened: as §1
Pseudomonas aeruginosa = test: Antibacterial activity against Pseudomonas aeruginosa by broth microdilution method; procedure, shortened: as §1

MIC50 (Citrobacter): 1 µg/mL (≈ 1.87 µM)
MIC50 (Escherichia coli): > 32 µg/mL
MIC90 (Escherichia coli): > 32 µg/mL
MIC50 (Enterobacter sp.): > 32 µg/mL
MIC90 (Enterobacter sp.): > 32 µg/mL
MIC50 (Klebsiella sp.): > 32 µg/mL
MIC90 (Klebsiella sp.): > 32 µg/mL
MIC50 (Proteus mirabilis): 0.125 µg/mL (≈ 0.234 µM)
MIC90 (Proteus mirabilis): > 32 µg/mL
MIC50 [1]: > 32 µg/mL
MIC50 (Serratia sp.): > 32 µg/mL
MIC50 (Acinetobacter sp.): > 32 µg/mL
MIC90 (Acinetobacter sp.): > 32 µg/mL
MIC50 (Pseudomonas aeruginosa): 16 µg/mL (≈ 29.9 µM)
MIC90 (Pseudomonas aeruginosa): > 32 µg/mL
SMILES: Nc1nc(/C(=N/O)C(=O)N[C@@H]2C(=O)N3C(C(=O)O)=C(/C=C4\CCN([C@@H]5CCNC5)C4=O)CS[C@H]23)ns1 [CEFTOBIPROLE]
